Measurements from ChEMBL document CHEMBL1132971, “New azolidinediones as inhibitors of protein tyrosine phosphatase 1B with antihyperglycemic properties” (J Med Chem, 2000).
Calls of active or inactive are those of the source. The calls are words filed in the database; no cut-off is given here.

Legend:
[1] = system: Mus musculus; test: Evaluated in vivo for their ability to decrease plasma glucose levels in diabetic C57BL/KsJ db/db mouse at a dose 100 mg/kg/day, *p indicates <0.05; type: functional
Procedure, shortened: (§1)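 Mice dosed orally once daily for 4 days; plasma glucose and insulin measured and expressed as percent change versus a vehicle-treated group (mean ± SE, 4-6 mice/group). NS is generally less than -15% change. Significance is versus vehicle-treated mice.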

[2] = molecular target: T1, Tyrosine-protein phosphatase non-receptor type 1 (Mus musculus) (UniProt P35821); test: In vivo ability to decrease plasma glucose levels in diabetic C57BL/KsJ ob/ob mouse at a dose 100 mg/kg/day; type: functional, organism-based
T1 sequence (whole entry): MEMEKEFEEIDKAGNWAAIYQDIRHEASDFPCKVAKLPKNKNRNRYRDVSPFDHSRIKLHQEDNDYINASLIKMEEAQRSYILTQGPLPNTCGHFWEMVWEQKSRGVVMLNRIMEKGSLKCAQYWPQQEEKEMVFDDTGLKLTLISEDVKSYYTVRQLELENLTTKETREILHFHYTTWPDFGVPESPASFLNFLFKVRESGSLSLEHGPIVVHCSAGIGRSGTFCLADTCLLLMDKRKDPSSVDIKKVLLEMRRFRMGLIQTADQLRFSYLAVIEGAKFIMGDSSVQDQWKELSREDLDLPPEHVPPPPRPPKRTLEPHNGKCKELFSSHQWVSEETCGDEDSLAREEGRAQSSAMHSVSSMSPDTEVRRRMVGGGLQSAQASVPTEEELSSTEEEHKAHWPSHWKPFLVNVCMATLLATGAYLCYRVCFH
Procedure, shortened: (§2)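 Diabetic db/db or ob/ob mice dosed orally once daily for 4 days. Plasma glucose and insulin reported as percent change from a vehicle-treated group. 4-6 mice per group. Significance set at p < 0.05 or p < 0.01 versus vehicle; NS means generally less than -15% change.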

[3] = molecular target: T2, Tyrosine-protein phosphatase non-receptor type 1 (Rattus norvegicus) (UniProt P20417); test: Inhibition of PTPase activity using recombinant Protein-tyrosine phosphatase 1B as the enzyme and IR-triphosphopeptide as substrate at 50 uM
T2 sequence (whole entry): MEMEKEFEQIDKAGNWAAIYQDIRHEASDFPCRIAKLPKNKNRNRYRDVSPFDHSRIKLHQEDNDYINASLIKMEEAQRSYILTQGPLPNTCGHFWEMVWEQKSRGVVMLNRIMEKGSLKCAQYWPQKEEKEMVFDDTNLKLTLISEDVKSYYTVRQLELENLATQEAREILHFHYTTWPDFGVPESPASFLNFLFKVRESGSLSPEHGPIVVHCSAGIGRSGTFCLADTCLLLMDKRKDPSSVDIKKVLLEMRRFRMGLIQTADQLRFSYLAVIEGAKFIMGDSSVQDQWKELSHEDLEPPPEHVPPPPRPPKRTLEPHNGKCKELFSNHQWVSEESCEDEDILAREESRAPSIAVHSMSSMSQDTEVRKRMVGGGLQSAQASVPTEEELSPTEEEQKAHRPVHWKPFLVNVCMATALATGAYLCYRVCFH
Procedure, shortened: (§3)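 Recombinant rat PTP1B (human 321-aa form assayed the same way), activity about 1000-2000 nmol/min/mg, preincubated with compound for 10 min at 37 °C in HEPES pH 7.4. The reaction is started with 50 µM triphosphorylated insulin receptor 1142-1153 dodecapeptide and run 30 min at 37 °C. Released phosphate read by malachite green-molybdate at 650 nm, in quadruplicate. Result is percent inhibition versus control.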

[4] = molecular target: T2, Tyrosine-protein phosphatase non-receptor type 1 (Rattus norvegicus); test: Inhibition of Protein-tyrosine phosphatase 1B activity in rat hepatic membrane at a concentration of 50 uM using pNPP as the substrate; type: cell membranes; details: Liver
Procedure, shortened: (§4)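 Liver membranes from male Sprague-Dawley rats (100-150 g), about 30 µg protein per well. Preincubated 10 min at 37 °C with compound in 1.25% DMSO in 50 mM HEPES pH 7.4. Then 6.33 mM pNPP for 30 min at 37 °C, stopped with NaOH. p-Nitrophenol read at 410 nm. Run in triplicate. Reported as percent of untreated control.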

[5] = molecular target: T1, Tyrosine-protein phosphatase non-receptor type 1 (Mus musculus); test: Ability to decrease plasma insulin levels in mouse at a dose 100 mg/kg/day; type: functional, organism-based; procedure, shortened: as §2
[6] = system: Mus musculus; test: Evaluated in vivo for their ability to decrease plasma glucose levels in diabetic C57BL/KsJ db/db mouse at a dose 100 mg/kg/day.,*p indicates <0.05; type: functional; procedure, shortened: as §1
[7] = molecular target: T2, Tyrosine-protein phosphatase non-receptor type 1 (Rattus norvegicus); test: Inhibition of PTPase (PTP1B) activity in rat hepatic membrane at 50 uM concentration, using pNPP as the substrate; type: cell membranes; details: Liver; procedure, shortened: as §4
[8] = molecular target: T3, Tyrosine-protein phosphatase non-receptor type 1 (Rattus norvegicus, UniProt P20417); test: Inhibition of PTPase activity using recombinant r-PTP1B and IR-triphosphopeptide as substrate; ND is no data.
T3 sequence (P20417 whole entry): T2 sequence (whole entry)
Procedure, shortened: (§5)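 Rat recombinant PTP1B in 33 mM TRIS-HCl, 2 mM EDTA, 50 mM β-mercaptoethanol, pH 7.4 (about 1000-2000 nmol/min/mg). Preincubated 10 min at 37 °C with or without compound in HEPES buffer pH 7.4. Released phosphate read by malachite green-ammonium molybdate at 650 nm against a phosphate standard. Quadruplicates. IC50 by four-parameter logistic fit.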

[9] = system: Mus musculus; test: Evaluated in vivo for their ability to decrease plasma glucose levels in diabetic C57BL/KsJ db/db mouse at a dose 100 mg/kg/day. *p indicates <0.05; type: functional; procedure, shortened: as §1
[10] = molecular target: T2, Tyrosine-protein phosphatase non-receptor type 1 (Rattus norvegicus); test: Inhibition of PTPase activity using recombinant r-PTP1B as the enzyme and IR-triphosphopeptide as substrate at 10 uM; procedure, shortened: as §3
[11] = molecular target: T3, Tyrosine-protein phosphatase non-receptor type 1; test: Inhibition of PTPase activity using recombinant r-PTP1B as the enzyme and IR-triphosphopeptide as substrate; procedure, shortened: as §5
[12] = system: Mus musculus; test: Evaluated in vivo for their ability to decrease plasma glucose levels in diabetic C57BL/KsJ db/db mouse at a dose 100 mg/kg/day; NS is non significant; type: functional, organism-based; procedure, shortened: as §2
[13] = molecular target: T3, Tyrosine-protein phosphatase non-receptor type 1; test: Inhibition of PTPase activity using recombinant Protein-tyrosine phosphatase 1B and IR-triphosphopeptide as substrate; ND is no data.
[14] = molecular target: T3, Tyrosine-protein phosphatase non-receptor type 1; test: Inhibition of PTPase activity in rat hepatic membrane at a concentration of 50 uM using pNPP as the substrate; type: cell membranes, Liver; procedure, shortened: as §4
[15] = system: Mus musculus; test: Evaluated in vivo for their ability to decrease plasma glucose levels in diabetic C57BL/KsJ ob/ob mouse at a dose 100 mg/kg/day, **p indicates <0.01; type: functional; procedure, shortened: as §1
[16] = system: Mus musculus; test: Evaluated for their ability to decrease plasma insulin levels in mouse at a dose 100 mg/kg/day, **p indicates <0.01; type: functional; procedure, shortened: as §2
[17] = molecular target: T2, Tyrosine-protein phosphatase non-receptor type 1 (Rattus norvegicus); test: Inhibition of PTPase activity using recombinant r-PTP1B as the enzyme and IR-triphosphopeptide as substrate at 50 uM; procedure, shortened: as §5
[18] = system: Mus musculus; test: Evaluated in vivo for their ability to decrease plasma glucose levels in diabetic C57BL/KsJ db/db mouse at a dose 100 mg/kg/day; NS=not significant; type: functional, organism-based; procedure, shortened: as §2
[19] = system: Mus musculus; test: Evaluated for their ability to decrease plasma insulin levels in mouse at a dose 100 mg/kg/day.([…]); type: functional; procedure, shortened: as §2
[20] = system: Mus musculus; test: Evaluated in vivo for their ability to decrease plasma glucose levels in diabetic C57BL/KsJ db/db mouse at a dose 100 mg/kg/day.([…]); type: functional; procedure, shortened: as §2
[21] = molecular target: T2, Tyrosine-protein phosphatase non-receptor type 1 (Rattus norvegicus); test: IC50 for PTPase activity, recombinant r-PTP1B as the enzyme .

## CC/C(=C/Cn1oc(=O)[nH]c1=O)c1cccc(OCc2nc(-c3ccc(C(F)(F)F)cc3)oc2C)c1
[1]
  Decrease: 65%
[2]
  Decrease: Not significant
[3]
  inhibition: 80%
[4]
  inhibition: 56%
[5]
  Decrease: Not significant

## CC/C(=C\c1cccc(OCc2nc(-c3ccc(C(F)(F)F)cc3)oc2C)c1)n1oc(=O)[nH]c1=O
[6]
  Decrease: 24%
[2]
  Decrease: Not significant
[7]
  inhibition: 58%
[8]
  IC50: Not significant
[5]
  Decrease: Not significant

## Cc1oc(-c2ccc(C(F)(F)F)cc2)nc1COc1cccc(C2CC2Cn2oc(=O)[nH]c2=O)c1 (configuration not stated)
[9]
  Decrease: 36%
[2]
  Decrease: Not significant
[7]
  inhibition: 51%
[10]
  inhibition: 28%
[5]
  Decrease: Not significant

## C/C(=C\CC1OC(=O)NC1=O)c1cccc(OCc2nc(-c3ccc(OC(F)(F)F)cc3)oc2C)c1 (configuration not stated)
[9]
  Decrease: 40%
[2]
  Decrease: Not significant
[7]
  inhibition: 27%
[11]
  IC50: 46000 nM
[5]
  Decrease: Not significant

## C/C(Cn1oc(=O)[nH]c1=O)=C(\C)c1cccc(OCc2nc(-c3ccc(C(F)(F)F)cc3)oc2C)c1
[12]
  Decrease: inactive
[2]
  Decrease: Not significant
[13]
  IC50: Not significant
[4]
  inhibition: 54%
[5]
  Decrease: Not significant

## CCCC/C(=C\Cn1oc(=O)[nH]c1=O)c1cccc(Oc2cc(Cl)cc(Cl)c2)c1
[14]
  Inhibition %: 23%
[11]
  IC50: 1600 nM

## Cc1oc(-c2ccc(C(F)(F)F)cc2)nc1COc1cccc(/C(=C/Cn2oc(=O)[nH]c2=O)c2ccc(F)cc2)c1
[15]
  Decrease: 34%
[16]
  Decrease: 38%
[14]
  Inhibition %: 28%
[17]
  inhibition: 1.2%

## CCC/C(=C/Cn1oc(=O)[nH]c1=O)c1cccc(OCc2nc(-c3ccc(C(F)(F)F)cc3)oc2C)c1
[6]
  Decrease: 55%
[2]
  Decrease: Not significant
[7]
  inhibition: 58%
[8]
  IC50: Not significant
[5]
  Decrease: Not significant

## C/C(=C\CC1SC(=O)NC1=O)c1cccc(OCc2nc(-c3ccccc3)oc2C)c1 (configuration not stated)
[7]
  inhibition: 5%
[18]
  Decrease: inactive

## Cc1oc(-c2ccc(C(F)(F)F)cc2)nc1COc1cccc(/C(I)=C/Cn2oc(=O)[nH]c2=O)c1
[7]
  inhibition: 51%
[19]
  Decrease: 64%
[20]
  Decrease: 38%
[21]
  IC50: 1800 nM
